Where “and” joins values, the source holds several entries; their conditions need not be identical. Equal entries are not always repeated.
Test system: S. cerevisiae growth in glycerol medium, OD600, 48 h
Assay: S. cerevisiae growth inhibition on glycerol, dose response, glycerol medium, plate reader, dry powder, set 4 (AID 624012)
Method in brief: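 System – S. cerevisiae yeast cells · Buffer or medium – CSM-glycerol medium · Schedule – 48 h exposure, 30 °C · Detection – optical density at 600 nm (absorbance) · Benchmarks – amphotericin B 10 µM positive control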

Compound `CC1/C=C/C=C\C=C\C=C\C=C\C=C\C=C\C(O[C@H]2OC(C)C(O)C(N)C2O)CC2OC(O)(CC(O)CC(O)C(O)CCC(O)CC(O)CC(=O)OC(C)C(C)C1O)CC(O)C2C(=O)O` (stereo partly drawn) has an AC50 of 274 nM.
`CCOC(=O)N1C(=O)C2(CCCCC2)N(c2ccc(Cl)cc2)C1=S` showed an AC50 of 5.77 nM.
Work on `CCOC(=O)N1C(=O)C2(CCCCC2)N(c2ccc(F)cc2)C1=S` yielded an AC50 of 3.97 nM.
`CCOC(=O)N1C(=O)C2(CCCCC2)N(c2ccc(C)cc2)C1=S` was tested, and the AC50 was 10.8 nM and 6.97 nM.
For `C/C=C/[C@@H]1[C@H]2C[C@@H](C)CC[C@@H]2C(C)=C[C@H]1C(=O)c1c(O)c(-c2ccc(O)cc2)c[nH]c1=O`, the AC50 was 27.5 nM.
`CCOC(=O)N1C(=O)C2(CCCCC2)N(c2ccc(C#N)cc2)C1=S` gave an AC50 of 3.65 nM.
In the case of `CCOC(=O)N1C(=O)C2(CCCCC2)N(c2cccc(C)c2)C1=S`, the AC50 is reported as 18.1 nM.
`CCOC(=O)N1C(=O)C2(CCCCC2)N(c2ccccc2)C1=S` was tested, and the AC50 was 14.6 nM.

Reference: PubChem BioAssay AID624012 (Broad Institute, 2012)
